Test results: ChEMBL document CHEMBL4376860, “Discovery of Novel Dual Poly(ADP-ribose)polymerase and Phosphoinositide 3-Kinase Inhibitors as a Promising Strategy for Cancer Therapy” (J Med Chem, 2020)
Each block holds one compound with its values, some of them ahead of it. The source made the active and inactive calls. The rule behind the calls is not given here.

What was measured:
Homo sapiens = species: Homo sapiens; test: Selectivity ratio of IC50 for recombinant human PARP1 to IC50 for PI3Kalpha (unknown origin)
[1] = biological target: Phosphatidylinositol 4,5-bisphosphate 3-kinase catalytic subunit alpha isoform (Homo sapiens, UniProt P42336); test: Inhibition of PI3Kalpha (unknown origin) using PIP2 as substrate measured after 1 hr by ADP-glo plus luminescence assay
Phosphatidylinositol 4,5-bisphosphate 3-kinase catalytic subunit alpha isoform, sequence (P42336 whole entry, canonical isoform): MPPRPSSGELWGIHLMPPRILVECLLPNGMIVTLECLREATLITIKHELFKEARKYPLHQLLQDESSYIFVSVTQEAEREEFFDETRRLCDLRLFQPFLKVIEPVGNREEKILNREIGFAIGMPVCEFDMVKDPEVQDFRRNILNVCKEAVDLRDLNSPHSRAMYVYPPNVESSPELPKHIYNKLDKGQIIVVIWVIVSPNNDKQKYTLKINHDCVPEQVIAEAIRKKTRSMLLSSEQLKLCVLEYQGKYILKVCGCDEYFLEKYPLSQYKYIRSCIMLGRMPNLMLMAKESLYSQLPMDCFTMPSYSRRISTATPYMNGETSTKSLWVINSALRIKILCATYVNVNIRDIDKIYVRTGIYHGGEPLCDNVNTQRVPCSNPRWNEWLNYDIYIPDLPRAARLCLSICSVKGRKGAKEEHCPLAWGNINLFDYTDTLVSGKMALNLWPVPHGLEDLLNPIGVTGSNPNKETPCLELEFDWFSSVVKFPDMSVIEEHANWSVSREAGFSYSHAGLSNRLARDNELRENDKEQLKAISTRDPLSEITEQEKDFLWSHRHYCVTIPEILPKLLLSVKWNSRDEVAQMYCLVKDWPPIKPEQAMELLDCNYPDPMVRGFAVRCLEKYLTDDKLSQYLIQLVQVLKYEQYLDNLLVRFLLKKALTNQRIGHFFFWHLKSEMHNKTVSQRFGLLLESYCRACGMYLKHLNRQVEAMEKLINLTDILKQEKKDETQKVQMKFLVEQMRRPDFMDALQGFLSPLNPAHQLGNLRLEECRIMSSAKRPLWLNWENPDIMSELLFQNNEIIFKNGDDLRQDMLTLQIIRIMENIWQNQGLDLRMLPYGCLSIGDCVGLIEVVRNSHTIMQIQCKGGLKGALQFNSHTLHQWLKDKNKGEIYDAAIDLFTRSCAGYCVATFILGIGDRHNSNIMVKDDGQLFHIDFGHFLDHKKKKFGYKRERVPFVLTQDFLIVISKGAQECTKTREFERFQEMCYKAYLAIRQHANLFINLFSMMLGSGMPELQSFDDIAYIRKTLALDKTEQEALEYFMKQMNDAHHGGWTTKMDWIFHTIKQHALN

[2] = biological target: Poly [ADP-ribose] polymerase 1 (Homo sapiens, UniProt P09874); test: Inhibition of recombinant human PARP1 using histone as substrate after 1 hr in presence of biotinylated NAD+ by ELISA
Poly [ADP-ribose] polymerase 1, sequence (P09874 whole entry): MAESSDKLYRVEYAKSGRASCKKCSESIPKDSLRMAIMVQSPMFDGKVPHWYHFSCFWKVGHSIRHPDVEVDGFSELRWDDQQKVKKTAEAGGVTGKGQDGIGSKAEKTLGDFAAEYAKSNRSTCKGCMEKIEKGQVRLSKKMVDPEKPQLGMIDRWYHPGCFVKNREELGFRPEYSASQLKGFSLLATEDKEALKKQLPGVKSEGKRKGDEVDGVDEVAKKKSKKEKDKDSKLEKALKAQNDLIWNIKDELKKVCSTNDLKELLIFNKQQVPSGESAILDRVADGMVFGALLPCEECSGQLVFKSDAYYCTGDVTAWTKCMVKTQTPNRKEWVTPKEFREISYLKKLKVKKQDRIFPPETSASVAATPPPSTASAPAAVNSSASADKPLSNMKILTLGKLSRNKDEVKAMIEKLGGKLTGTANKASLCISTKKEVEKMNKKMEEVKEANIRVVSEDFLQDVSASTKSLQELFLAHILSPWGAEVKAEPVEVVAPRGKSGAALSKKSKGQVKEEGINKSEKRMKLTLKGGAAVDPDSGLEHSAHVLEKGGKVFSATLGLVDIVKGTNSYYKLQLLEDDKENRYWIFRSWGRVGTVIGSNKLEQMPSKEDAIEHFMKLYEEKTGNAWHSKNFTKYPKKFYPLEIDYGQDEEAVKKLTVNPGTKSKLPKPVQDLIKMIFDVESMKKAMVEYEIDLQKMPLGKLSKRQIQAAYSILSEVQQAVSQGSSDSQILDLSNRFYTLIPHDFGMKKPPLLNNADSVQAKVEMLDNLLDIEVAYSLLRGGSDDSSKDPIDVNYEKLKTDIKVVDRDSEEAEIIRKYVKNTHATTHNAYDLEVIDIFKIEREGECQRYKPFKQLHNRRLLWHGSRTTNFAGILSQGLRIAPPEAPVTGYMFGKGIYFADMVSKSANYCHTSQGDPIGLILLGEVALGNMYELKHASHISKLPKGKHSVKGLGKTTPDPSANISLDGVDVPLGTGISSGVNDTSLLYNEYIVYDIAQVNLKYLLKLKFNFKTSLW

MDA-MB-468 [3] = details: Homo sapiens, 2 uM
SW-620 = test: Antiproliferative activity against human SW620 cells measured after 7 days by Celltiter-glo assay; format: functional, cell-based; details: SW-620, 168 h
How it was run: (§1)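 Cells maintained in RPMI1640 with 10% FBS at 37 °C, 5% CO2. Seeded the day before dosing, grown 12 h, then exposed to graded compound concentrations for 7 days. CellTiter-Glo reagent added, 10 min at room temperature, luminescence read. Inhibition % = (1-(RLU compound - RLU blank)/(RLU DMSO - RLU blank))×100. IC50 from nonlinear regression, normalized dose-response fit.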

MDA-MB-468 [4] = test: Induction of apoptosis in human MDA-MB-468 cells assessed as viable cells at 2 uM measured after 72 hrs by Annexin V-FITC/propidium iodide staining based flow cytometry (reference value: 95.2%); format: functional
MDA-MB-468 [5] = test: Induction of DNA damage in human MDA-MB-468 cells at 2 uM measured after 72 hrs by comet assay; format: functional, cell-based
How it was run: (§2)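 MDA-MB-468 cells treated for 72 h, harvested and run in a neutral comet assay. Ethidium bromide staining after electrophoresis. About 200 cell images per group analysed with CASP. DNA damage scored as tail intensity (percentage DNA in tail) and olive tail moment. Mean ± SD of three independent experiments.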

DU-145 = test: Antiproliferative activity against human DU145 cells measured after 7 days by Celltiter-glo assay; format: functional, cell-based; details: DU-145, 168 h; how it was run: as §1
CAKI-1 = test: Antiproliferative activity against human CAKI-1 cells measured after 7 days by Celltiter-glo assay; format: functional, cell-based; details: CAKI-1, 168 h; how it was run: as §1
BXPC-3 = test: Antiproliferative activity against human BxPC3 cells measured after 7 days by Celltiter-glo assay; format: functional, cell-based; details: BXPC-3, 168 h; how it was run: as §1
HCC1937 = test: Antiproliferative activity against human HCC1937 cells measured after 7 days by Celltiter-glo assay; format: functional, cell-based; details: HCC1937, 168 h; how it was run: as §1
MDA-MB-468 [6] = test: Antiproliferative activity against human MDA-MB-468 cells measured after 7 days by Celltiter-glo assay; format: functional, cell-based; details: MDA-MB-468, 168 h; how it was run: as §1
MDA-MB-468 [7] = details: Homo sapiens, 2 uM; remark: listed apart in the source
Jurkat = test: Antiproliferative activity against human Jurkat cells measured after 7 days by Celltiter-glo assay; format: functional, cell-based; details: 168 h; how it was run: as §1
MDA-MB-231 = test: Antiproliferative activity against human MDA-MB-231 cells measured after 7 days by Celltiter-glo assay; format: functional, cell-based; details: MDA-MB-231, 168 h; how it was run: as §1
A549 = test: Antiproliferative activity against human A549 cells measured after 7 days by Celltiter-glo assay; format: functional, cell-based; details: A549, 168 h; how it was run: as §1
Ramos = test: Antiproliferative activity against human Ramos cells measured after 7 days by Celltiter-glo assay; format: functional, cell-based; details: 168 h; how it was run: as §1
A2780 = test: Antiproliferative activity against human A2780 cells measured after 7 days by Celltiter-glo assay; format: functional, cell-based; details: A2780, 168 h; how it was run: as §1
HCT-116 = test: Antiproliferative activity against human HCT116 cells measured after 7 days by Celltiter-glo assay; format: functional, cell-based; details: HCT-116, 168 h; how it was run: as §1
MDA-MB-468 [8] = details: Homo sapiens, 2 uM; remark: listed apart in the source
MDA-MB-468 [9] = test: Inhibition of PI3K in human MDA-MB-468 cells assessed as increase in gammaH2AX foci formation at 1 uM measured after 72 hrs by DAPI staining based immunofluorescence microscopic analysis; format: cell-based
How it was run: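 MDA-MB-468 cells on coverslips given drugs for 72 h. Fixed in 3% formaldehyde, permeabilized with 0.1% Triton X-100, blocked in 10% FBS/PBS, then rabbit anti-γH2AX (Ser139) overnight at 4 °C. Secondary antibody and DAPI stain followed. About 200 cells scored for foci; a cell was positive with more than 5 foci. Three independent experiments.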

MDA-MB-468 [10] = test: Induction of apoptosis in human MDA-MB-468 cells assessed as necrotic cells at 1 uM measured after 72 hrs by Annexin V-FITC/propidium iodide staining based flow cytometry (reference value: 0.13%); format: functional
MDA-MB-468 [11] = test: Inhibition of PI3K in human MDA-MB-468 cells assessed as reduction in pS6 phosphorylation at S240 residue at 1 uM measured after 6 to 72 hrs by Western blot analysis; format: cell-based
How it was run: (§3)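 MDA-MB-468 cells seeded overnight, then exposed for 6 h; control medium contained 1‰ DMSO. Lysates run on 8–12% SDS-PAGE and transferred to PVDF. Blots blocked in 5% BSA/TBST and probed for pAKT-Ser473/total AKT or pS6-Ser240/total S6, with β-actin as loading control. HRP secondary with ECL detection; bands quantified by densitometry. Three independent experiments.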

[12] = Toxicity in BALB/c mouse xenografted with human MDA-MB-468 cells assessed as mortality at 50 mg/kg, ip administered every 2 days for 34 days; format: organism-based; details: in vivo
How it was run: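 Nude mice bearing subcutaneous right-flank MDA-MB-468 tumours (2 × 10^6 exponential-phase cells implanted). Randomised at about 100 mm³ tumour volume; 6 mice per group. Dosed ip every 2 days for 34 days. Vehicle controls received PBS with 5% DMSO. Body weight and tumour size recorded every 2 days; tumour volume calculated as ab²/2 from caliper diameters.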

MDA-MB-468 [13] = test: Inhibition of PI3K in human MDA-MB-468 cells assessed as reduction in AKT phosphorylation at S473 residue at 1 uM measured after 6 to 72 hrs by Western blot analysis; format: cell-based; how it was run: as §3
MDA-MB-468 [14] = test: Induction of apoptosis in human MDA-MB-468 cells assessed as early apoptotic cells at 1 uM measured after 72 hrs by Annexin V-FITC/propidium iodide staining based flow cytometry (reference value: 3.88%); format: functional
MDA-MB-468 [15] = test: Antitumor activity against human MDA-MB-468 cells xenografted in BALB/c mouse assessed as tumor growth inhibition at 50 mg/kg, ip administered every 2 days for 34 days and measured at 2 days interval during compound dosing relative to control; format: functional; details: MDA-MB-468, ip, read-out: TGI
MDA-MB-468 [16] = test: Induction of DNA damage in human MDA-MB-468 cells at 1 uM measured after 72 hrs by comet assay; format: functional, cell-based; how it was run: as §2
MDA-MB-468 [17] = test: Induction of apoptosis in human MDA-MB-468 cells assessed as increase in cleaved PARP level at 1 uM […] by Western blot analysis; format: functional, cell-based
MDA-MB-468 [18] = test: Inhibition of PI3K in human MDA-MB-468 cells assessed as reduction in BRCA1 mRNA level at 1 uM by Trizol reagent-based RT-PCR analysis; format: cell-based
How it was run: (§4)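 Total RNA from treated MDA-MB-468 cells extracted with TRIzol. BRCA1 or BRCA2 mRNA quantified by real-time PCR with GAPDH as internal control. Results given as fold change relative to the internal control. Mean ± SD of three independent experiments.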

MDA-MB-468 [19] = test: Inhibition of PI3K in human MDA-MB-468 cells assessed as reduction in BRCA2 mRNA level at 1 uM by Trizol reagent-based RT-PCR analysis; format: cell-based; how it was run: as §4
MDA-MB-468 [20] = test: Activation of ERK in human MDA-MB-468 cells assessed as increase in ERK autophosphorylation at T202 residue at 1 uM measured after 6 to 72 hrs by Western blot analysis; format: cell-based
How it was run: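 MDA-MB-468 cells seeded in six-well plates, incubated overnight, then treated for 6 h, with 1‰ (v/v) DMSO medium as control. Lysates cleared at 4 °C, protein quantified by BCA, resolved by 8-12% SDS-PAGE and transferred to PVDF. Membranes blocked in 5% BSA/TBST, probed with primary antibodies (pERK-Thr202, total ERK, cleaved PARP, β-actin) and HRP secondary. ECL detection, band densitometry.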

MDA-MB-468 [21] = test: Inhibition of PI3K in human MDA-MB-468 cells assessed as reduction in RAD51 foci formation at 1 uM measured after 72 hrs by DAPI staining based immunofluorescence microscopic analysis; format: cell-based
How it was run: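 RAD51 foci in MDA-MB-468 cells on coverslips after 72 h drug exposure. Cells fixed (3% formaldehyde), permeabilized (0.1% Triton X-100), blocked in 10% FBS/PBS, incubated overnight at 4 °C with rabbit anti-RAD51 polyclonal, then secondary antibody plus DAPI. Foci and percent positive cells (>5 foci per cell) counted from about 200 cells. Mean ± SD of three independent experiments.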

MDA-MB-468 [22] = test: Induction of apoptosis in human MDA-MB-468 cells assessed as viable cells at 1 uM measured after 72 hrs by Annexin V-FITC/propidium iodide staining based flow cytometry (reference value: 95.2%); format: functional; details: MDA-MB-468, 72 h, read-out: Activity
MDA-MB-468 [23] = test: Induction of apoptosis in human MDA-MB-468 cells assessed as late apoptotic cells at 1 uM measured after 72 hrs by Annexin V-FITC/propidium iodide staining based flow cytometry (reference value: 0.78%); format: functional

Ratio IC50 (Homo sapiens): 120
IC50 [1]: 91.2 nM
IC50 [2]: 0.832 nM
Structure (SMILES): Nc1ncc(-c2nc(N3CCOCC3)nc(N3CCN(C(=O)c4cc(Cc5n[nH]c(=O)c6ccccc56)ccc4F)CC3)n2)cn1

IC50 [1]: 30.2 nM
IC50 [2]: 7.94 nM
Structure (SMILES): Nc1ccc(-c2nc3c(c(N4CCOCC4)n2)CCN(C(=O)c2cc(Cc4n[nH]c(=O)c5ccccc45)ccc2F)C3)cn1

IC50 (SW-620): 10200 nM
IC50 (DU-145): 6310 nM
IC50 (BXPC-3): 11700 nM
IC50 (HCC1937): 4570 nM
IC50 (MDA-MB-468 [6]): 13800 nM
IC50 (Jurkat): 1700 nM
IC50 (MDA-MB-231): 18200 nM
IC50 (A549): 5370 nM
IC50 (Ramos): 3980 nM
IC50 (A2780): 741 nM
IC50 (HCT-116): 3020 nM
Structure (SMILES): O=C(c1cc(Cc2n[nH]c(=O)c3ccccc23)ccc1F)N1CCN(C(=O)C2CC2)CC1 [OLAPARIB]
inhibition (MDA-MB-468 [3]): Active
Activity (MDA-MB-468 [4]): 91.5%
Activity (MDA-MB-468 [5]): Active
IC50 (CAKI-1): 7080 nM
inhibition (MDA-MB-468 [7]): Active
inhibition (MDA-MB-468 [8]): Active

Structure (SMILES): Nc1ncc(-c2nc3c(c(N4CCOCC4)n2)CCN(C(=O)c2cc(Cc4n[nH]c(=O)c5ccccc45)ccc2F)C3)cn1
inhibition (MDA-MB-468 [9]): Active
Activity (MDA-MB-468 [10]): 1.15%
inhibition (MDA-MB-468 [11]): Active
IC50 (HCC1937): 3470 nM
Activity [12]: Non-Toxic
inhibition (MDA-MB-468 [13]): Active
Activity (MDA-MB-468 [14]): 14.6%
inhibition in vivo at 50 mg/kg (MDA-MB-468 [15]): 52.7%
Activity (MDA-MB-468 [16]): Active
IC50 [1]: 4.79 nM
Activity (MDA-MB-468 [17]): Active
IC50 (MDA-MB-468 [6]): 2570 nM
inhibition (MDA-MB-468 [18]): Active
inhibition (MDA-MB-468 [19]): Active
IC50 (MDA-MB-231): 3550 nM
Activity (MDA-MB-468 [20]): Active
inhibition (MDA-MB-468 [21]): Active
IC50 (HCT-116): 1580 nM
IC50 [2]: 2.57 nM
viability at 1 µM (MDA-MB-468 [22]): 65.9%
Activity (MDA-MB-468 [23]): 19.4%

IC50 [1]: 324 nM
IC50 [2]: 15.5 nM
Structure (SMILES): Nc1cc(C(F)(F)F)c(-c2cc(N3CCN(C(=O)c4cc(Cc5n[nH]c(=O)c6ccccc56)ccc4F)CC3)nc(N3CCOCC3)n2)cn1

IC50 [1]: > 10000 nM
IC50 [2]: 0.676 nM
Structure (SMILES): O=C(c1cc(Cc2n[nH]c(=O)c3ccccc23)ccc1F)N1CCN(c2nc(-c3ccc4cn[nH]c4c3)nc(N3CCOCC3)n2)CC1

IC50 [1]: 1200 nM
IC50 [2]: 1.12 nM
Structure (SMILES): Nc1ncc(-c2nc(N3CCOCC3)nc(N3CCN(C(=O)c4cc(Cc5n[nH]c(=O)c6ccccc56)ccc4F)CC3)n2)cc1C(F)(F)F

IC50 [1]: 708 nM
IC50 [2]: 0.724 nM
Structure (SMILES): Nc1ccc(-c2nc(N3CCOCC3)nc(N3CCN(C(=O)c4cc(Cc5n[nH]c(=O)c6ccccc56)ccc4F)CC3)n2)c(F)c1

IC50 [1]: 170 nM
IC50 [2]: 9.55 nM
Structure (SMILES): Nc1cc(C(F)(F)F)c(-c2nc(N3CCOCC3)nc(N3CCN(C(=O)c4cc(Cc5n[nH]c(=O)c6ccccc56)ccc4F)CC3)n2)cn1
